Experimental data published in ChEMBL document CHEMBL1139418, “Synthesis and SAR of novel parenteral anti-pseudomonal cephalosporins: discovery of FR264205” (Bioorg Med Chem Lett, 2008).
In brackets after ≈: the same amount, converted by molar mass.

Legend:
Pseudomonas aeruginosa [1] = assay: Antipseudomonal activity against Pseudomonas aeruginosa class A TEM beta-lactamase-induced clinical isolate FP2056 by CLSI method; format: functional
Pseudomonas aeruginosa [2] = assay: Antipseudomonal activity against Pseudomonas aeruginosa class C AmpC(1d) beta-lactamase-induced clinical isolate FP1380 by CLSI method; format: functional; settings: 24 h
Pseudomonas aeruginosa [3] = assay: Antipseudomonal activity against Pseudomonas aeruginosa clinical isolates by CLSI method; format: functional
Mus musculus = assay: Induction of convulsion in intracerebroventricular dosed mouse; format: organism-based; settings: in vivo, icv_or_intrathecal
Pseudomonas aeruginosa [4] = assay: Outer-membrane permeability assessed as ratio of MIC for Pseudomonas aeruginosa in absence of DEAE-dextran to MIC for Pseudomonas aeruginosa in presence of DEAE-dextran; format: functional
In short: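 MIC per CLSI method, measured for each strain with and without the outer-membrane permeabilizer DEAE-dextran. Permeability index is the ratio of MIC without additive to MIC with additive.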

[5] = Pseudomonas aeruginosa, read-out: MIC50

Row | SMILES | MIC (Pseudomonas aeruginosa [1]) | MIC (Pseudomonas aeruginosa [2]) | MIC50 (Pseudomonas aeruginosa [3]; [5]) | ED50 (Mus musculus) | Ratio (Pseudomonas aeruginosa [4]) | MIC50 (Pseudomonas aeruginosa [3])
1 | Cn1c(N)c(CN)c[n+]1CC1=C(C(=O)[O-])N2C(=O)[C@@H](NC(=O)/C(=N\OC(C)(C)C(=O)O)c3nsc(N)n3)[C@H]2SC1 | 0.5 µg/mL (≈ 0.841 µM) | 8 µg/mL (≈ 13.5 µM) | 0.5 µg/mL (≈ 0.841 µM) | 39.3 µg | – | –
2 | CC(C)(O/N=C(\C(=O)N[C@@H]1C(=O)N2C(C(=O)[O-])=C(C[n+]3ccc(N)n3CCO)CS[C@H]12)c1nsc(N)n1)C(=O)O.Cl | 1 µg/mL | 16 µg/mL | 1 µg/mL | 46.9 µg | 64 | –
3 | Cn1c(N)c(NC(=O)CN)c[n+]1CC1=C(C(=O)[O-])N2C(=O)[C@@H](NC(=O)/C(=N\OC(C)(C)C(=O)O)c3nsc(N)n3)[C@H]2SC1 | 0.5 µg/mL (≈ 0.784 µM) | 2 µg/mL (≈ 3.14 µM) | 0.5 µg/mL (≈ 0.784 µM) | > 200 µg | – | –
4 | Cn1c(N)c(/C=C/CN)c[n+]1CC1=C(C(=O)[O-])N2C(=O)[C@@H](NC(=O)/C(=N\OC(C)(C)C(=O)O)c3nsc(N)n3)[C@H]2SC1 | 1 µg/mL (≈ 1.61 µM) | 2 µg/mL (≈ 3.22 µM) | 0.5 µg/mL (≈ 0.806 µM) | 122 µg | – | –
5 | CO/N=C(/C(=O)N[C@@H]1C(=O)N2C(C(=O)[O-])=C(C[n+]3ccn4ncccc43)CS[C@H]12)c1nsc(N)n1 | 2 µg/mL (≈ 3.88 µM) | 32 µg/mL (≈ 62.1 µM) | 2 µg/mL (≈ 3.88 µM) | 230 µg | – | –
6 | CC(C)(O/N=C(\C(=O)N[C@@H]1C(=O)N2C(C(=O)[O-])=C(C[n+]3cccc(N)c3)CS[C@H]12)c1nsc(N)n1)C(=O)O | 1 µg/mL (≈ 1.78 µM) | 32 µg/mL (≈ 56.9 µM) | 1 µg/mL (≈ 1.78 µM) | – | 32 | –
7 | CC(C)(O/N=C(\C(=O)N[C@@H]1C(=O)N2C(C(=O)[O-])=C(C[n+]3cccc(NC(=N)N)c3)CS[C@H]12)c1nsc(N)n1)C(=O)O | 1 µg/mL (≈ 1.65 µM) | 8 µg/mL (≈ 13.2 µM) | 1 µg/mL (≈ 1.65 µM) | – | 16 | –
8 | CC(C)(O/N=C(\C(=O)N[C@@H]1C(=O)N2C(C(=O)[O-])=C(C[n+]3ccc(CCN)cc3)CS[C@H]12)c1nsc(N)n1)C(=O)O | 1 µg/mL (≈ 1.69 µM) | 4 µg/mL (≈ 6.77 µM) | 1 µg/mL (≈ 1.69 µM) | – | 8 | –
9 | CC(C)(O/N=C(\C(=O)N[C@@H]1C(=O)N2C(C(=O)O)=C(C[n+]3ccc4n3CCN4)CS[C@H]12)c1nsc(N)n1)C(=O)O.O=S(=O)([O-])O | 1 µg/mL | 16 µg/mL | 1 µg/mL | – | – | –
10 | CC(C)(O/N=C(\C(=O)N[C@@H]1C(=O)N2C(C(=O)O)=C(C[n+]3ccc4n3CCCN4)CS[C@H]12)c1nsc(N)n1)C(=O)O.O=S(=O)([O-])O | 1 µg/mL | 4 µg/mL | 1 µg/mL | – | – | –
11 | Cn1c(N)c(CNC(=N)N)c[n+]1CC1=C(C(=O)[O-])N2C(=O)[C@@H](NC(=O)/C(=N\OC(C)(C)C(=O)O)c3nsc(N)n3)[C@H]2SC1 | 0.5 µg/mL (≈ 0.785 µM) | 1 µg/mL (≈ 1.57 µM) | 0.5 µg/mL (≈ 0.785 µM) | 4.69 µg | – | 0.5 µg/mL (≈ 0.785 µM)
12 | CC(C)(O/N=C(\C(=O)N[C@@H]1C(=O)N2C(C(=O)[O-])=C(C[n+]3ccccc3)CS[C@H]12)c1nsc(N)n1)C(=O)O | 1 µg/mL (≈ 1.83 µM) | 32 µg/mL (≈ 58.4 µM) | 2 µg/mL (≈ 3.65 µM) | – | – | –
13 | CC(C)(O/N=C(\C(=O)N[C@@H]1C(=O)N2C(C(=O)[O-])=C(C[n+]3ccc(N)n3CCCF)CS[C@H]12)c1nsc(N)n1)C(=O)O | 1 µg/mL (≈ 1.63 µM) | 8 µg/mL (≈ 13.1 µM) | 1 µg/mL (≈ 1.63 µM) | – | – | –
14 | Cn1c(N)cc[n+]1CC1=C(C(=O)[O-])N2C(=O)[C@@H](NC(=O)/C(=N\OC(C)(C)C(=O)O)c3nsc(N)n3)[C@H]2SC1 | 1 µg/mL (≈ 1.77 µM) | 32 µg/mL (≈ 56.6 µM) | 1 µg/mL (≈ 1.77 µM) | – | – | –
15 | CC(C)(O/N=C(\C(=O)N[C@@H]1C(=O)N2C(C(=O)[O-])=C(C[n+]3ccccc3)CS[C@H]12)c1csc(N)n1)C(=O)O [CEFTAZIDIME] | 2 µg/mL (≈ 3.66 µM) | 128 µg/mL (≈ 234 µM) | 2 µg/mL (≈ 3.66 µM) | 71 µg | – | –
16 | Cn1c(N)c(NC(=O)NCCN)c[n+]1CC1=C(C(=O)O)N2C(=O)[C@@H](NC(=O)/C(=N\OC(C)(C)C(=O)[O-])c3nsc(N)n3)[C@H]2SC1 [CEFTOLOZANE] | 0.5 µg/mL (≈ 0.75 µM) | 2 µg/mL (≈ 3 µM) | 0.5 µg/mL (≈ 0.75 µM) | 428 µg | – | –
